# Test results published in ChEMBL document CHEMBL3797186, “Single Residue Substitutions That Confer Voltage-Gated Sodium Ion Channel Subtype Selectivity in the NaV1.7 Inhibitory Peptide GpTx-1” (J Med Chem, 2016).
# Positions of bridges follow the written chain, without caps; N, C: chain ends. Residues, ends and D or L forms follow the SMILES beside them.
# Tests used:
# [1] = biological target: Sodium channel protein type 9 subunit alpha (Homo sapiens, UniProt Q15858); assay: Inhibition of human Nav1.7 expressed in HEK293 cells assessed as inward peak current by ion-works quattro patch clamp electrophysiology method; assay type: cell-based
# [2] = biological target: Sodium channel protein type 5 subunit alpha (Homo sapiens, UniProt Q14524); assay: Inhibition of human Nav1.5 expressed in HEK293 cells assessed as inward peak current by ion-works quattro patch clamp electrophysiology method; assay type: cell-based
# Method in brief: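 Stable HEK293 line expressing human NaV1.5, recorded by population patch clamp on the IonWorks Quattro.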
# Sodium channel protein type 5 subunit alpha, sequence (Q14524 whole entry): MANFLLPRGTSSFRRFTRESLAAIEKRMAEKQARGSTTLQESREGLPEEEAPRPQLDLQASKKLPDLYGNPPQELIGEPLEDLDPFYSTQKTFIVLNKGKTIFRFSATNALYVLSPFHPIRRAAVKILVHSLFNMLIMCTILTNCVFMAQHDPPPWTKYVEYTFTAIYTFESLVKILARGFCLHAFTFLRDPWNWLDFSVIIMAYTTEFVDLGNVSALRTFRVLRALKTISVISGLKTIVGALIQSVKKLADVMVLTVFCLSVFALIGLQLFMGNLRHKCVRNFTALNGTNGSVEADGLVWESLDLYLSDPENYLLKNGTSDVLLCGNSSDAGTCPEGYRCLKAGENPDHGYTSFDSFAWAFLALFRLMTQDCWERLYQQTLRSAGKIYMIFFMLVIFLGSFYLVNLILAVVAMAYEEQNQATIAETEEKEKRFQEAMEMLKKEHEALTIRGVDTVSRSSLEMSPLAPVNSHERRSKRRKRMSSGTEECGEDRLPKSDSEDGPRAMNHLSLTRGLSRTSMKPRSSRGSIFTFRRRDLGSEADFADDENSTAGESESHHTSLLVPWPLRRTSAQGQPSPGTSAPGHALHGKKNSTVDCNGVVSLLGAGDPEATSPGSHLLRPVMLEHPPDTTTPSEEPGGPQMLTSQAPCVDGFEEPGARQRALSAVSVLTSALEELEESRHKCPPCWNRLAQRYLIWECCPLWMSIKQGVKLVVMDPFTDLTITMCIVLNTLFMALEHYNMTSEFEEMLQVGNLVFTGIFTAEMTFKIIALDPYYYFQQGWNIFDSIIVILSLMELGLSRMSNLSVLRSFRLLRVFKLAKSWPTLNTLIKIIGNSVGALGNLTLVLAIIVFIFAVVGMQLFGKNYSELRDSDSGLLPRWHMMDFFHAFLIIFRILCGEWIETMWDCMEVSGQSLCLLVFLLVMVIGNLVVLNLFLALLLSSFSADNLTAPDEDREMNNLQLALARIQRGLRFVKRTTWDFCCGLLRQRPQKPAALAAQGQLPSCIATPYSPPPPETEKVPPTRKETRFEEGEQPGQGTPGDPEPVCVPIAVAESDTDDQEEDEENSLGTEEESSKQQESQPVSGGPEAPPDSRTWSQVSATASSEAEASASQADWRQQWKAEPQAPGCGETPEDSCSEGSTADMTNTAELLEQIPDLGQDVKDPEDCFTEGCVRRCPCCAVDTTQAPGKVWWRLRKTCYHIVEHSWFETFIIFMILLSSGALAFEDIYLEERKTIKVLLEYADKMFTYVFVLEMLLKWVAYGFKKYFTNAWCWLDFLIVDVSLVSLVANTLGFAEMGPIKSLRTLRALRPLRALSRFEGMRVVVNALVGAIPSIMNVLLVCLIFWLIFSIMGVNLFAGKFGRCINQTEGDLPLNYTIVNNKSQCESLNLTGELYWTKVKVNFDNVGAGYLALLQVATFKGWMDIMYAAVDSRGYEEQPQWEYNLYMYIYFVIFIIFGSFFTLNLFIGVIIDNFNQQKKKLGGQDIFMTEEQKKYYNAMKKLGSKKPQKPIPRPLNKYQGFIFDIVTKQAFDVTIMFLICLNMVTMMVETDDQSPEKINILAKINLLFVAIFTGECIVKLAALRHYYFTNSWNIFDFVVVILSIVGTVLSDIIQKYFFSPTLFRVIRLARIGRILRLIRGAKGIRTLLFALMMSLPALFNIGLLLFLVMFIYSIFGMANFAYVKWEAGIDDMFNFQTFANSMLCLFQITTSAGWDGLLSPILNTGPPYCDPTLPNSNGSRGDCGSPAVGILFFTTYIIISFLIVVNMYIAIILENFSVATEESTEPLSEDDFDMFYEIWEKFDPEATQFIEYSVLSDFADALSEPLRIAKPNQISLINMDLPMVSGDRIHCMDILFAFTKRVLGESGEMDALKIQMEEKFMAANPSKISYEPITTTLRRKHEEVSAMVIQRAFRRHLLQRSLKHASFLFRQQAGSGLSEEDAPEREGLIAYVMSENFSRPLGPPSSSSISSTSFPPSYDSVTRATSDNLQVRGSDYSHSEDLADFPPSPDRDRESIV
# Sodium channel protein type 9 subunit alpha, sequence (Q15858 whole entry): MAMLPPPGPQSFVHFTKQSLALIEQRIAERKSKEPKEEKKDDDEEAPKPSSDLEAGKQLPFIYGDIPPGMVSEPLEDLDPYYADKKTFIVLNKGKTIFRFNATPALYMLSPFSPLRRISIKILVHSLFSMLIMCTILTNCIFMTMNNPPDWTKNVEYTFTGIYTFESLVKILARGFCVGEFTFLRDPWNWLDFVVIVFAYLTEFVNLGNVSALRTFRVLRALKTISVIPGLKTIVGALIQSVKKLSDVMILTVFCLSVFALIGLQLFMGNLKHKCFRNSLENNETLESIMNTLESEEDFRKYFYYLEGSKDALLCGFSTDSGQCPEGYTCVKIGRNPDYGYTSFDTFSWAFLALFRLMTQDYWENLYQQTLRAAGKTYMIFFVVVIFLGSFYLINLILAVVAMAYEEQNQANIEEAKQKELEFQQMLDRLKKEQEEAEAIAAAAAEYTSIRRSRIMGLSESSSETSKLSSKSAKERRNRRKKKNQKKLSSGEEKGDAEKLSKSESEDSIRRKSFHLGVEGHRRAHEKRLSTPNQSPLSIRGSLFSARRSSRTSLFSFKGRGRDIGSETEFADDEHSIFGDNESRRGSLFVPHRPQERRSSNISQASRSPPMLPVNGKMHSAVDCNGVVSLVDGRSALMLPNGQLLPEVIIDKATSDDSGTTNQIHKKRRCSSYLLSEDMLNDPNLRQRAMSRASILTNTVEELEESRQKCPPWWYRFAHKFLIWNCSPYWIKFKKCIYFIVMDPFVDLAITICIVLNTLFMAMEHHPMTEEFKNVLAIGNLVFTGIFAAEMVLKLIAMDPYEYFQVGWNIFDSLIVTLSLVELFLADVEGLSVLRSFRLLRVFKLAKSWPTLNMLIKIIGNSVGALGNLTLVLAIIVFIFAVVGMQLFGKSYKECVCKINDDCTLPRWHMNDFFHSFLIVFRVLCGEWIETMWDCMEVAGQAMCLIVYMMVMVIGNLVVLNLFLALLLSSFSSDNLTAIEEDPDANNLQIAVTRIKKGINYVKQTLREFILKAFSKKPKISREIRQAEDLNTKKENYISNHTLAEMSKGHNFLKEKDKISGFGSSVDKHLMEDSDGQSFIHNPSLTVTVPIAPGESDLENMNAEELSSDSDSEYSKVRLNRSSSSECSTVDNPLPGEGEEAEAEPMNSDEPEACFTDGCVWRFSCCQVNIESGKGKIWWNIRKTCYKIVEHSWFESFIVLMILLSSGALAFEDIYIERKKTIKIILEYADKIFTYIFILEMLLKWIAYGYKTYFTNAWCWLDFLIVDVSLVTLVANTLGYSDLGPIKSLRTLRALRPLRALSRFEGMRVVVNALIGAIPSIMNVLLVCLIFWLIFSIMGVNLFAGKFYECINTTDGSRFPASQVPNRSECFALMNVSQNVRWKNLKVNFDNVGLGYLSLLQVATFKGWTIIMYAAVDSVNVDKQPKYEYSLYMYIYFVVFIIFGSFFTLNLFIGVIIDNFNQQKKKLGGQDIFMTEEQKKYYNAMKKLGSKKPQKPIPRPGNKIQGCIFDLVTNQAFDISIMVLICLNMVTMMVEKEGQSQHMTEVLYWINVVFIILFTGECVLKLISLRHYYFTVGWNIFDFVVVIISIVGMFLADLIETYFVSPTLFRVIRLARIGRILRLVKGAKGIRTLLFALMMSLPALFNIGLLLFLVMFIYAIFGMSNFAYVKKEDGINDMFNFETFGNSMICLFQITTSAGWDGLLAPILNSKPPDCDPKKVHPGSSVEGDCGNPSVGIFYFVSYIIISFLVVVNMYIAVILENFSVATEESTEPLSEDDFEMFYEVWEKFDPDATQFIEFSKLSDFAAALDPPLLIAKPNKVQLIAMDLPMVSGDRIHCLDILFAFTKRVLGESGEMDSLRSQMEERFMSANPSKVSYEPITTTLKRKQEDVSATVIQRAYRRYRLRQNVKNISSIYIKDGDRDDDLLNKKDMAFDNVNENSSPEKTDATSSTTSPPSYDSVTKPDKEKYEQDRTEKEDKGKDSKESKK
SMILES,IC50 [1] [µM],IC50 [2] [µM]
"CSCC[C@@H]1NC(=O)[C@H](Cc2ccccc2)NC(=O)CNC(=O)[C@H](CC(C)C)NC(=O)[C@@H](NC(=O)[C@@H](N)CC(=O)O)CSSC[C@@H]2NC(=O)[C@@H]3CSSC[C@@H](C(=O)N[C@@H](CCCCN)C(=O)N[C@@H](Cc4ccc(O)cc4)C(=O)N[C@H](C(=O)N[C@@H](Cc4ccccc4)C(N)=O)C(C)C)NC(=O)[C@H](Cc4c[nH]c5ccccc45)NC(=O)[C@H](CCCCN)NC(=O)[C@H](Cc4cnc[nH]4)NC(=O)[C@H]([C@@H](C)O)NC(=O)[C@H](CCCNC(=N)N)NC(=O)[C@H](CO)NC(=O)[C@H](CSSC[C@H](NC(=O)[C@H](CCCCN)NC(=O)[C@H](CCCNC(=N)N)NC1=O)C(=O)N[C@@H](CCCNC(=N)N)C(=O)N1CCC[C@H]1C(=O)N[C@@H](CC(=O)O)C(=O)N[C@@H](CC(N)=O)C(=O)N[C@@H](CC(=O)O)C(=O)N[C@@H](CCCCN)C(=O)N3)NC(=O)[C@H](C(C)C)NC(=O)[C@H](CC(C)C)NC(=O)[C@H](CC(N)=O)NC(=O)[C@@H]1CCCN1C(=O)[C@H](CCCNC(=N)N)NC2=O (H-DCLGFMRKCRPDNDKCCRPNLVCSRTHKWCKYVF-NH2; disulfide 2-17, 9-23, 16-30)",0.17,> 5
"CC[C@H](C)[C@@H]1NC(=O)[C@@H]2CSSC[C@@H]3NC(=O)[C@H](C(C)C)NC(=O)[C@H](CC(C)C)NC(=O)[C@H](CC(N)=O)NC(=O)[C@@H]4CCCN4C(=O)[C@H](CCCNC(=N)N)NC(=O)[C@H](CSSC[C@H](NC(=O)[C@@H](N)CC(=O)O)C(=O)N[C@@H](CC(C)C)C(=O)NCC(=O)N[C@@H](Cc4ccccc4)C(=O)N[C@@H](CCSC)C(=O)N[C@@H](CCCNC(=N)N)C(=O)N[C@@H](CCCNC(=N)N)C(=O)N2)NC(=O)[C@H](CSSC[C@@H](C(=O)N[C@@H](CCCCN)C(=O)N[C@@H](Cc2ccc(O)cc2)C(=O)N[C@H](C(=O)N[C@@H](Cc2ccccc2)C(N)=O)C(C)C)NC(=O)[C@H](Cc2c[nH]c4ccccc24)NC(=O)[C@H](CCCCN)NC(=O)[C@H](Cc2cnc[nH]2)NC(=O)[C@H]([C@@H](C)O)NC(=O)[C@H](CCCNC(=N)N)NC(=O)[C@H](CO)NC3=O)NC(=O)[C@H](CCCCN)NC(=O)[C@H](CC(=O)O)NC(=O)[C@H](CC(N)=O)NC(=O)[C@H](CC(=O)O)NC(=O)[C@@H]2CCCN2C1=O (H-DCLGFMRRCIPDNDKCCRPNLVCSRTHKWCKYVF-NH2; disulfide 2-17, 9-23, 16-30)",0.13,> 5
"CC[C@H](C)[C@@H]1NC(=O)[C@@H]2CSSC[C@@H]3NC(=O)[C@H](C(C)C)NC(=O)[C@H](CC(C)C)NC(=O)[C@H](CC(N)=O)NC(=O)[C@@H]4CCCN4C(=O)[C@H](CCCNC(=N)N)NC(=O)[C@H](CSSC[C@H](NC(=O)[C@@H](N)CC(=O)O)C(=O)N[C@@H](CC(C)C)C(=O)NCC(=O)N[C@@H](Cc4ccccc4)C(=O)N[C@@H](CCSC)C(=O)N[C@@H](CCCCN)C(=O)N[C@@H](CCCCN)C(=O)N2)NC(=O)[C@H](CSSC[C@@H](C(=O)N[C@@H](CCCCN)C(=O)N[C@@H](Cc2ccc(O)cc2)C(=O)N[C@H](C(=O)N[C@@H](Cc2ccccc2)C(N)=O)C(C)C)NC(=O)[C@H](Cc2c[nH]c4ccccc24)NC(=O)[C@H](CCCCN)NC(=O)[C@H](Cc2c[nH]cn2)NC(=O)[C@H]([C@@H](C)O)NC(=O)[C@H](CCCNC(=N)N)NC(=O)[C@H](CO)NC3=O)NC(=O)[C@H](CCCCN)NC(=O)[C@H](CC(=O)O)NC(=O)[C@H](CC(N)=O)NC(=O)[C@H](CC(=O)O)NC(=O)[C@@H]2CCCN2C1=O (H-DCLGFMKKCIPDNDKCCRPNLVCSRTHKWCKYVF-NH2; disulfide 2-17, 9-23, 16-30)",0.54,> 5
"CC[C@H](C)[C@@H]1NC(=O)[C@@H]2CSSC[C@@H]3NC(=O)[C@H](C(C)C)NC(=O)[C@H](CC(C)C)NC(=O)[C@H](CC(N)=O)NC(=O)[C@@H]4CCCN4C(=O)[C@H](CCCNC(=N)N)NC(=O)[C@H](CSSC[C@H](NC(=O)[C@@H](N)CC(=O)O)C(=O)N[C@@H](CC(C)C)C(=O)NCC(=O)N[C@@H](Cc4ccccc4)C(=O)N[C@@H](CCSC)C(=O)N[C@@H](CCCNC(=N)N)C(=O)N[C@@H](CCCCN)C(=O)N2)NC(=O)[C@H](CSSC[C@@H](C(=O)N[C@@H](CCCCN)C(=O)N[C@@H](Cc2ccc(O)cc2)C(=O)N[C@H](C(=O)N[C@@H](Cc2ccccc2)C(N)=O)C(C)C)NC(=O)[C@H](Cc2c[nH]c4ccccc24)NC(=O)[C@H](CCCCN)NC(=O)[C@H](Cc2cnc[nH]2)NC(=O)[C@H](CCCNC(=N)N)NC(=O)[C@H](CCCNC(=N)N)NC(=O)[C@H](CO)NC3=O)NC(=O)[C@H](CCCCN)NC(=O)[C@H](CC(=O)O)NC(=O)[C@H](CC(N)=O)NC(=O)[C@H](CC(=O)O)NC(=O)[C@@H]2CCCN2C1=O (H-DCLGFMRKCIPDNDKCCRPNLVCSRRHKWCKYVF-NH2; disulfide 2-17, 9-23, 16-30)",0.04,3.5
"CC[C@H](C)[C@@H]1NC(=O)[C@@H]2CSSC[C@@H]3NC(=O)[C@H](C(C)C)NC(=O)[C@H](CC(C)C)NC(=O)[C@H](CC(N)=O)NC(=O)[C@@H]4CCCN4C(=O)[C@H](CCCNC(=N)N)NC(=O)[C@H](CSSC[C@H](NC(=O)[C@@H](N)CC(=O)O)C(=O)N[C@@H](CC(C)C)C(=O)NCC(=O)N[C@@H](Cc4ccccc4)C(=O)N[C@@H](CCCNC(=N)N)C(=O)N[C@@H](CCCNC(=N)N)C(=O)N[C@@H](CCCCN)C(=O)N2)NC(=O)[C@H](CSSC[C@@H](C(=O)N[C@@H](CCCCN)C(=O)N[C@@H](Cc2ccc(O)cc2)C(=O)N[C@H](C(=O)N[C@@H](Cc2ccccc2)C(N)=O)C(C)C)NC(=O)[C@H](Cc2c[nH]c4ccccc24)NC(=O)[C@H](CCCCN)NC(=O)[C@H](Cc2cnc[nH]2)NC(=O)[C@H]([C@@H](C)O)NC(=O)[C@H](CCCNC(=N)N)NC(=O)[C@H](CO)NC3=O)NC(=O)[C@H](CCCCN)NC(=O)[C@H](CC(=O)O)NC(=O)[C@H](CC(N)=O)NC(=O)[C@H](CC(=O)O)NC(=O)[C@@H]2CCCN2C1=O (H-DCLGFRRKCIPDNDKCCRPNLVCSRTHKWCKYVF-NH2; disulfide 2-17, 9-23, 16-30)",> 4.9,> 5
"CC[C@H](C)[C@@H]1NC(=O)[C@@H]2CSSC[C@@H]3NC(=O)[C@H](C(C)C)NC(=O)[C@H](CC(C)C)NC(=O)[C@H](CC(N)=O)NC(=O)[C@@H]4CCCN4C(=O)[C@H](CCCNC(=N)N)NC(=O)[C@H](CSSC[C@H](NC(=O)[C@@H](N)CC(=O)O)C(=O)N[C@@H](CC(C)C)C(=O)NCC(=O)N[C@@H](Cc4ccccc4)C(=O)N[C@@H](CCSC)C(=O)N[C@@H](CCCNC(=N)N)C(=O)N[C@@H](CCCCN)C(=O)N2)NC(=O)[C@H](CSSC[C@@H](C(=O)N[C@@H](CCCCN)C(=O)N[C@@H](Cc2ccc(O)cc2)C(=O)N[C@H](C(=O)N[C@@H](Cc2ccccc2)C(N)=O)C(C)C)NC(=O)[C@H](Cc2c[nH]c4ccccc24)NC(=O)[C@H](CCCCN)NC(=O)[C@H](Cc2cnc[nH]2)NC(=O)[C@H]([C@@H](C)O)NC(=O)[C@H](CCCNC(=N)N)NC(=O)[C@H](CCC(=O)O)NC3=O)NC(=O)[C@H](CCCCN)NC(=O)[C@H](CC(=O)O)NC(=O)[C@H](CC(N)=O)NC(=O)[C@H](CC(=O)O)NC(=O)[C@@H]2CCCN2C1=O (H-DCLGFMRKCIPDNDKCCRPNLVCERTHKWCKYVF-NH2; disulfide 2-17, 9-23, 16-30)",> 5,> 5
CC[C@H](C)[C@@H]1NC(=O)[C@H]2CSSC[C@H]3NC(=O)[C@H](C(C)C)NC(=O)[C@H](CC(C)C)NC(=O)[C@H](CC(N)=O)NC(=O)[C@@H]4CCCN4C(=O)[C@H](CCCNC(=N)N)NC(=O)[C@H](CSSC[C@H](NC(=O)[C@@H](N)CC(=O)O)C(=O)N[C@@H](CC(C)C)C(=O)NCC(=O)N[C@@H](Cc4ccccc4)C(=O)N[C@@H](CCSC)C(=O)N[C@@H](CCCNC(=N)N)C(=O)N[C@@H](CCCCN)C(=O)N2)NC(=O)[C@@H](CSSC[C@@H](C(=O)N[C@@H](C)C(=O)N[C@@H](Cc2ccc(O)cc2)C(=O)N[C@H](C(=O)N[C@@H](Cc2ccccc2)C(N)=O)C(C)C)NC(=O)[C@H](Cc2c[nH]c4ccccc24)NC(=O)[C@H](CCCCN)NC(=O)[C@H](Cc2cnc[nH]2)NC(=O)[C@H]([C@@H](C)O)NC(=O)[C@H](CCCNC(=N)N)NC(=O)[C@H](CO)NC3=O)NC(=O)[C@H](CCCCN)NC(=O)[C@H](CC(=O)O)NC(=O)[C@H](CC(N)=O)NC(=O)[C@H](CC(=O)O)NC(=O)[C@@H]2CCCN2C1=O,> 5,> 5
"CC[C@H](C)[C@@H]1NC(=O)[C@@H]2CSSC[C@@H]3NC(=O)[C@H](C(C)C)NC(=O)[C@H](CC(C)C)NC(=O)[C@H](CC(N)=O)NC(=O)[C@@H]4CCCN4C(=O)[C@H](CCCNC(=N)N)NC(=O)[C@H](CSSC[C@H](NC(=O)[C@@H](N)CC(=O)O)C(=O)N[C@@H](CC(C)C)C(=O)NCC(=O)N[C@@H](Cc4ccccc4)C(=O)N[C@@H](CCSC)C(=O)N[C@@H](CCCNC(=N)N)C(=O)N[C@@H](CCCCN)C(=O)N2)NC(=O)[C@H](CSSC[C@@H](C(=O)N[C@@H](CCCCN)C(=O)N[C@@H](Cc2ccc(O)cc2)C(=O)N[C@H](C(=O)N[C@@H](Cc2c[nH]c4ccccc24)C(N)=O)C(C)C)NC(=O)[C@H](Cc2c[nH]c4ccccc24)NC(=O)[C@H](CCCCN)NC(=O)[C@H](Cc2c[nH]cn2)NC(=O)[C@H]([C@@H](C)O)NC(=O)[C@H](CCCNC(=N)N)NC(=O)[C@H](CO)NC3=O)NC(=O)[C@H](CCCCN)NC(=O)[C@H](CC(=O)O)NC(=O)[C@H](CC(N)=O)NC(=O)[C@H](CC(=O)O)NC(=O)[C@@H]2CCCN2C1=O (H-DCLGFMRKCIPDNDKCCRPNLVCSRTHKWCKYVW-NH2; disulfide 2-17, 9-23, 16-30)",0.27,> 5
